From ChEMBL document CHEMBL3259792 (Eur J Med Chem, 2014)

How the values were obtained:
[1] = Cytotoxicity against human MT4 cells assessed as cell viability by MTT assay; assay type: cell-based
In short: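 Mock-infected MT-4 cells exposed to a range of compound concentrations. Viable cells measured by MTT colorimetry at day 5. CC₅₀ = concentration causing 50% death of non-infected cells. Means of two to three independent experiments, each in triplicate.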

[2] = system: Human immunodeficiency virus 1; experiment: Antiviral activity against HIV1 NL4.3 infected in human MT4 cells assessed as inhibition of virus-induced cell death measured after 5 days of infection by MTT method; assay type: functional, organism-based; details: Human immunodeficiency virus 1, NL4.3, MT4, 120 h
In short: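 Lymphoid MT-4 cells (NIH AIDS Reagent Program) infected with HIV-1 NL4-3 in the presence of varying compound concentrations. On day 5 post-infection, viable cells were counted by MTT tetrazolium colorimetry. EC₅₀ = concentration inhibiting virus-induced cell death by 50%. Means of two to three independent experiments, each in triplicate.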

[3] = Selectivity index, ratio of CC50 for human MT4 cells to EC50 for HIV1 NL4.3 infected in human MT4 cells; assay type: toxicity, cell-based; details: read-out: Ratio CC50/EC50
In short: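 Ratio CC₅₀/EC₅₀. CC₅₀ is from mock-infected MT-4 cells and EC₅₀ from HIV-1 NL4-3-infected MT-4 cells, both read by MTT at day 5 post-infection.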

[4] = system: Human immunodeficiency virus 1; experiment: Antiviral activity against HIV1 harboring reverse transcriptase K103N mutant infected in human MT4 cells assessed as inhibition of virus-induced cell death measured after 5 days of infection by MTT method; assay type: functional, organism-based; details: Human immunodeficiency virus 1, MT4, 120 h
In short: (§1)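 MT-4 cells infected with the named NNRTI-resistant HIV-1 RT mutant strain, in the presence of a range of compound concentrations. Viable cells counted at day 5 post-infection by tetrazolium (MTT) colorimetry. […] Mean of 2–3 independent experiments, each in triplicate.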

[5] = system: Human immunodeficiency virus 1; experiment: Antiviral activity against HIV1 harboring reverse transcriptase Y181C mutant infected in human MT4 cells assessed as inhibition of virus-induced cell death measured after 5 days of infection by MTT method; assay type: functional, organism-based; details: Human immunodeficiency virus 1, MT4, 120 h; in short: as §1
[6] = system: Human immunodeficiency virus 1; experiment: Antiviral activity against HIV1 harboring reverse transcriptase Y188L mutant infected in human MT4 cells assessed as inhibition of virus-induced cell death measured after 5 days of infection by MTT method; assay type: functional, organism-based; details: Human immunodeficiency virus 1, MT4, 120 h; in short: as §1
[7] = system: Human immunodeficiency virus 1; experiment: Antiviral activity against HIV1 harboring reverse transcriptase K103N/Y181C double mutant infected in human MT4 cells assessed as inhibition of virus-induced cell death measured after 5 days of infection by MTT method; assay type: functional, organism-based; details: Human immunodeficiency virus 1, MT4, 120 h; in short: as §1
[8] = system: Human immunodeficiency virus 1; experiment: Ratio of EC50 for HIV1 harboring reverse transcriptase K103N/Y181C double mutant to EC50 for wild type HIV1 NL4.3; assay type: functional
In short: (§2)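 Fold change is the EC50 against the named mutant strain divided by the EC50 against wild-type HIV-1 NL4-3. […] Means of 2–3 independent experiments in triplicate.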

[9] = system: Human immunodeficiency virus 1; experiment: Ratio of EC50 for HIV1 harboring reverse transcriptase K103N mutant to EC50 for wild type HIV1 NL4.3; assay type: functional; in short: as §2
[10] = system: Human immunodeficiency virus 1; experiment: Ratio of EC50 for HIV1 harboring reverse transcriptase Y181C mutant to EC50 for wild type HIV1 NL4.3; assay type: functional; in short: as §2
[11] = system: Human immunodeficiency virus 1; experiment: Ratio of EC50 for HIV1 harboring reverse transcriptase Y188L mutant to EC50 for wild type HIV1 NL4.3; assay type: functional; in short: as §2
[12] = target: T1, Human immunodeficiency virus type 1 reverse transcriptase (Human immunodeficiency virus 1, UniProt Q72547); experiment: Inhibition of HIV1 wild-type reverse transcriptase using [3H]dTTP by scintillation counting
[13] = target: Human immunodeficiency virus type 1 reverse transcriptase (Human immunodeficiency virus 1, UniProt Q72547, K103N); experiment: Inhibition of HIV1 wild-type reverse transcriptase K103N mutant using [3H]dTTP by scintillation counting
[14] = target: T1, Human immunodeficiency virus type 1 reverse transcriptase; experiment: Inhibition of HIV1 wild-type reverse transcriptase Y181I/Y181C mutant using [3H]dTTP by scintillation counting
[15] = system: Human immunodeficiency virus 1; experiment: Antiviral activity against HIV1 3B infected in human CEM cells assessed as protection of cells monitored by giant cell formation by microscopy; assay type: functional, organism-based; details: Human immunodeficiency virus 1, 3B, CCRF-CEM
In short: (§3)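 Human CEM cultures (~3 × 10⁵ cells/mL) infected with ~100 CCID₅₀ per mL of HIV-1 IIIB or HIV-2 ROD, seeded with serial compound dilutions. Incubated 4 days at 37 °C; syncytium (giant cell) formation scored by microscopy. EC₅₀ = concentration protecting cells from viral cytopathicity by 50%. Means of two to three independent experiments, each in triplicate.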

[16] = system: Human immunodeficiency virus 2; experiment: Antiviral activity against HIV-2 ROD infected in human CEM cells assessed as protection of cells monitored by giant cell formation by microscopy; assay type: functional, organism-based; details: Human immunodeficiency virus 2, ISOLATE ROD, CCRF-CEM; in short: as §3
[17] = system: Human immunodeficiency virus 1; experiment: Antiviral activity against HIV1 harboring reverse transcriptase […] mutant infected in human MT4 cells assessed as inhibition of virus-induced cell death measured after 5 days of infection by MTT method; assay type: functional, organism-based; details: Human immunodeficiency virus 1, MT4, 120 h; in short: as §1
[18] = system: Human immunodeficiency virus 1; experiment: Ratio of EC50 for HIV1 harboring reverse transcriptase […] mutant to EC50 for wild type HIV1 NL4.3; assay type: functional; in short: as §2
[19] = target: Human immunodeficiency virus type 1 reverse transcriptase (Human immunodeficiency virus 1, UniProt Q72547, L100I); experiment: Inhibition of HIV1 wild-type reverse transcriptase L100I mutant using [3H]dTTP by scintillation counting
In short: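 RNA-dependent DNA polymerase activity of recombinant RT (2–4 nM) on poly(rA)/oligo(dT) 10:1 with [3H]dTTP (1 Ci/mmol). Incubation at 37 °C. Acid-insoluble radioactivity collected on GF/C filters after 5% cold TCA, counted by scintillation.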

| SMILES | CC50 [1] [µM] | EC50 [2] [µM] | selectivity ratio [3] | EC50 [4] [µM] | EC50 [5] [µM] | EC50 [6] [µM] | EC50 [7] [µM] | Ratio EC50 [8] | Ratio EC50 [9] | Ratio EC50 [10] | Ratio EC50 [11] | IC50 [12] [µM] | IC50 [13] [µM] | IC50 [14] [µM] | EC50 [15] [µM] | EC50 [16] [µM] | EC50 [17] [µM] | Ratio EC50 [18] | IC50 [19] [µM] |
| --- | --- | --- | --- | --- | --- | --- | --- | --- | --- | --- | --- | --- | --- | --- | --- | --- | --- | --- | --- |
| Cc1ccc(CNC(=O)c2[nH]c3ccc(Cl)cc3c2S(=O)(=O)c2cc(C)cc(C)c2)cc1 | 21.2 | 0.0021 | 10100 | 0.385 | 0.215 | > 21.2 | > 21.2 | >10105 | 183 | 103 | >10105 | 0.05 | > 20 | > 20 |  |  |  |  |  |
| COc1ccc(CNC(=O)c2[nH]c3ccc(Cl)cc3c2S(=O)(=O)c2cc(C)cc(C)c2)cc1 | 39.9 | 0.00021 | 190000 | 0.021 | 0.021 | > 39.2 | > 39.2 | >186557 | 100 | 100 | >186557 | 0.0037 | > 20 | > 20 |  |  |  |  |  |
| Cc1cc(C)cc(S(=O)(=O)c2c(C(=O)NCc3ccc(Cl)cc3)[nH]c3ccc(Cl)cc23)c1 | > 51.3 | 0.0082 | > 6260 | 0.103 | 0.451 | > 51.3 | > 51.3 | >6255 | 13 | 55 | >6255 | 0.057 | 7.5 | > 20 |  |  |  |  |  |
| Cc1cc(C)cc(S(=O)(=O)c2c(C(=O)NCc3ccc([N+](=O)[O-])cc3)[nH]c3ccc(Cl)cc23)c1 | > 50.2 | 0.002 | > 25100 | 0.12 | 0.07 | > 50.2 | > 50.2 | >25103 | 60 | 35 | >25103 | 0.05 | 0.218 | > 20 |  |  |  |  |  |
| Cc1cc(C)cc(S(=O)(=O)c2c(C(=O)NCc3ccc(N(C)C)cc3)[nH]c3ccc(Cl)cc23)c1 | 40.7 | 0.0121 | 3360 | 0.322 | 1.03 | > 40.3 | > 40.3 | >3332 | 27 | 85 | >3332 |  |  |  |  |  |  |  |  |
| Cc1cc(C)cc(CNC(=O)c2[nH]c3ccc(Cl)cc3c2S(=O)(=O)c2cc(C)cc(C)c2)c1 | > 52 | 0.0042 | > 12400 | 0.18 | > 2 |  | > 51.8 | >12332 | 43 | >476 |  | 7 | > 20 | > 20 | 0.028 | > 2 | 0.065 | 15 | 5.9 |
| Cc1cc(C)cc(S(=O)(=O)c2c(C(=O)NCCc3ccccc3Cl)[nH]c3ccc(Cl)cc23)c1 | 45 | 0.004 | 11200 | 0.037 | 0.25 |  | 45 | 11243 | 9.3 | 63 |  | 0.131 | 3.14 | > 20 | 0.0094 | > 10 | 0.024 | 6 | 0.27 |
| Cc1cc(C)cc(S(=O)(=O)c2c(C(=O)NCCc3cccc(Cl)c3)[nH]c3ccc(Cl)cc23)c1 | 29.1 | 0.004 | 7270 | 0.18 | 0.87 |  | 29.1 | 7274 | 45 | 218 |  | 0.083 | 5.94 | > 20 | 0.011 | > 10 | 0.031 | 7.8 | 0.01 |
| Cc1cc(C)cc(S(=O)(=O)c2c(C(=O)NCCc3ccc(Cl)cc3)[nH]c3ccc(Cl)cc23)c1 | 32.4 | 0.0538 | 602 | ≥ 2 | 1.7 |  | 32.4 | 602 | >=37 | 36 |  | 0.089 | 0.06 | > 20 | 0.068 | > 10 | 0.19 | 3.5 | 0.96 |
| Cc1cc(C)cc(S(=O)(=O)c2c(C(=O)NCCc3ccccc3C)[nH]c3ccc(Cl)cc23)c1 | > 52 |  | > 8380 | 0.1 |  |  | > 51.9 | >8383 | 16 |  |  | 0.288 | 12.4 | > 20 | 0.0091 | > 10 | 0.02 | 3.2 | 0.2 |
| Cc1ccc(CCNC(=O)c2[nH]c3ccc(Cl)cc3c2S(=O)(=O)c2cc(C)cc(C)c2)cc1 | > 52 | 0.0229 | > 2270 | > 50 | 1.8 |  | > 51.9 | >2268 | 2183 | 79 |  | 2 | > 20 | > 20 | 0.033 | > 50 |  |  | 16.2 |
| Cc1cc(C)cc(S(=O)(=O)c2c(C(=O)NCC(C)c3ccccc3)[nH]c3ccc(Cl)cc23)c1 (racemic) | 19.9 | 0.00021 | 94900 | 0.029 | 0.291 | > 19.9 | > 19.9 | >94938 | 138 | 1386 | >94938 |  |  |  |  |  |  |  |  |
| O=C1Nc2ccc(Cl)cc2[C@@](C#CC2CC2)(C(F)(F)F)O1 [EFAVIRENZ] | > 15.8 | 0.0159 |  | 0.13 | 0.16 | 0.76 | > 0.317 |  |  |  |  |  |  |  |  | > 10 | 0.022 |  |  |
| Cc1ccnc2c1NC(=O)c1cccnc1N2C1CC1 [NEVIRAPINE] | > 18.8 | 0.112 |  | > 3.76 | > 3.76 | > 3.76 | > 3.76 |  |  |  |  |  |  |  |  | > 10 | 0.06 |  |  |
| Cc1cn([C@H]2C[C@H](N=[N+]=[N-])[C@@H](CO)O2)c(=O)[nH]c1=O [ZIDOVUDINE] | > 30.6 | 0.0037 | > 8270 | 0.016 | 0.006 | 0.033 | 0.016 |  | 4.3 | 1.6 | 8.9 |  |  |  |  |  |  |  |  |
